SIRT5 block – inhibitors of human sirtuin-5 desuccinylase | Q9NXA8 | Purified SirT5, succinyl-peptide AMC, trypsin-coupled fluorescence | inhibition, % at 15 µM | 330,000 compounds, 1.1% hits; in the data active = inhibition above about 15%
Target sequence (Q9NXA8 whole entry, looked up): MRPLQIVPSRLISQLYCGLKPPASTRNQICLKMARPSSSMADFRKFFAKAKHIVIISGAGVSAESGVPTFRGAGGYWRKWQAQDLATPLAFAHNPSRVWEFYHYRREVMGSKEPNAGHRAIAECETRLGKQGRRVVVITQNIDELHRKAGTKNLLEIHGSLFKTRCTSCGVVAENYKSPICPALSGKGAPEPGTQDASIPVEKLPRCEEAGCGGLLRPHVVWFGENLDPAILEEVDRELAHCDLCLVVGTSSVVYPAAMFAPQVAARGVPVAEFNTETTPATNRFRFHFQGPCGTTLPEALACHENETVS
PGC1a acetyl inh – PGC1a acetylation modulation, inhibitor mode | U2OS PGC1a acetylation, AlphaScreen anti-acetyl-lysine; with virally co-expressed GCN5 acetyltransferase | inhibition, % at 15.6 µM | 350,000 compounds, 0.17% hits;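 active = every replicate shows inhibition of at least 40%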;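 also: 0% = neutral control wells and 100% = positive control wells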
Cneo AK release – causes C. neoformans cell lysis; adenylate kinase release luminescence, 4 h; normalised: neutral wells 0, clomiphene wells 100; lysis activity, % at 15 µM; 360,000 compounds, 0.2% hits; AID 651654;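 active = mean lysis activity across replicates of at least 80%, whatever share of replicates individually reach that level; inactive = mean lysis activity below 80%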
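Material – log-phase Cryptococcus neoformans yeast cells · Input – 5 × 10^6 yeast cells/mL · Medium – fresh YPD growth medium · Doses – single compound concentration per well · Timing – static 4 h at 37 °C with compound, 1 h detection · Detection – adenylate kinase release luminescence · Read-out – signal increase indicating cell lysis · Control set – Clomiphene as positive lysis control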
S100A4 MyoIIA – blocks human S100A4 binding to myosin IIA peptide; 360,000 compounds, 0.14% hits; S100A4/TAMRA-MyoIIA peptide fluorescence polarization; AID 652163; P26447; inhibition, % at 10.7 µM;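 active = mean inhibition of at least 70% across replicates, with every replicate also reaching that level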
Target sequence (P26447 whole entry, looked up): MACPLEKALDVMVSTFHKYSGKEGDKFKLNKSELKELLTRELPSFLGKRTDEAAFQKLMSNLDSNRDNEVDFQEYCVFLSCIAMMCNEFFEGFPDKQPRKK
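Assay system: human S100A4 monomer with TAMRA-labelled myosin IIA peptide / Buffer or medium: Calcium-containing HEPES buffer, pH 7.2 / Reagent: TAMRA-labelled myosin IIA heavy-chain peptide probe, 5 nM / Compound: one dose per compound / Timing: polarization read 5 min after assay mix addition, stable 5–60 min / Benchmarks: neutral control DMSO, positive control TFP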
Statin myotox sup – suppression of simvastatin myotoxicity; 330,000 compounds, 0.78% hits; AID 602340; rescue of ATP level, % at 7.49 µM; C2C12 myotubes + simvastatin, ATP luminescence, 48 h; scaled: DMSO 0, geranylgeraniol control 100;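 active = mean ATP rescue above about 67%, or every replicate alone reaching that limit, limit read from the data, passing the limit was not always enough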;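 also: myotubes were challenged with 10 µM simvastatin during compound exposure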
rRNA inh HTS – selective bacterial rRNA inhibition in E. coli; 350,000 compounds, 1.6% hits; E. coli WT GFP vs humanized-ribosome RFP mutants, fluorescence, 24 h; hits give low values; DMSO median 0, no signal -100; GFP signal change (wild-type ribosome), % (concentration not given with the values);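 active = significant combined selectivity score with lowered wild-type GFP, culture density cut under 30%, mutant RFP and density less affected; inactive = any of these conditions unmet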
Active calls of the source: *; u = inconclusive; x = no result shown. In the library only some 3% were active in any assay of this set; here they are far more common.

SMILES | SIRT5 block | PGC1a acetyl inh | Cneo AK release | S100A4 MyoIIA | Statin myotox sup | rRNA inh HTS
CC(C)c1ccc(CNC(=O)CCc2ccccc2)cc1 | 0.0 | x | x | -2.2 | x | -41.7
O=C1CC(c2ccccc2)NC(=S)N1 (centres undefined) | -1.6 | x | 0.2 | 3.0 | -1.2 | 6.8
CCOc1nc(Nc2ccc(F)cc2)nc(N2CCN(c3ccc(OC)cc3)CC2)n1 | x | -9.9 | -1.6 | x | 109.5* | x
Cc1ccc(NC(=O)COCC(=O)Nc2ccc(F)cc2)cc1 | 23.6* | -1.1 | -1.6 | -1.6 | -3.2 | 2.3
CCSc1nnnn1-c1ccccc1 | 12.4 | x | 1.1 | -2.2 | 4.9 | 3.9
O=C(c1cc(COc2c(F)cccc2F)on1)N1C[C@H]2CC[C@H]1C2 | -1.8 | 11.5 | -1.5 | -6.2 | 1.5 | -20.4*
Cc1cc(N/N=C/c2ccccc2)nc(NCc2ccccc2)n1 | -6.9 | x | -8.6 | -4.5 | x | -35.2*
O=C(O)c1ccc(Nc2cc(Cl)c3nonc3c2[N+](=O)[O-])cc1 | 2.2 | 34.4 | -1.0 | -0.2 | 5.0 | -2.8
CSc1cccc(NC(=O)c2ccc(CN3CCc4ccccc4C3)cc2)c1 | -1.3 | 3.3 | -1.2 | -12.7 | -20.4 | -23.2*
O=C(/C=C/Nc1ccc(Nc2ccccc2)cc1)c1cccs1 | -2.2 | -12.6 | x | -5.3 | x | -22.7*
CCCCn1nc(C(=O)NCC2COc3ccccc3O2)c2ccccc2c1=O (centres undefined) | 0.0 | -0.4 | -1.1 | -0.2 | -3.6 | -36.1*
COc1ccccc1-c1cccc(-c2nc(C(=O)Nc3nccs3)cc3c2[C@@H](CCO)N(C(=O)CC2CC2)C3)c1 | 15.7* | x | x | u | x | -1.8
O=C(NCCN1CCCCC1)c1ccc(Oc2cc(Cl)cc(Cl)c2)o1 | -5.8 | 5.6 | 5.7 | -22.9 | -2.3 | x
COc1cccc(CNc2ccc(S(=O)(=O)Nc3nccs3)cc2)c1O | x | -5.4 | -1.1 | x | -4.7 | x
C[C@H](NC(=O)c1ccccc1)C(=O)Nc1nc(-c2ccccn2)cs1 | -3.5 | -1.0 | x | 8.3 | x | -28.6
COc1ccc(-c2nc3ccccc3nc2-c2ccc(OC)c(OC)c2)cc1OC | 2.6 | 0.3 | -2.0 | 7.8 | 20.9 | -12.9
O=C(O)CCN1C(=O)/C(=C\c2cccc(OCC(=O)Nc3ccc(Cl)cc3)c2)SC1=S | 1.5 | -6.2 | 9.7 | 2.4 | 36.1 | -29.6*
COc1ccc2c(-c3ccccc3)cc(SCC(=O)NC(N)=O)nc2c1 | 1.3 | -7.4 | x | -14.0 | x | 20.0
O=S(=O)(c1ccccc1)N1CCCCN2[C@H](C1)[C@@H](c1ccc(C#CC3CCCC3)cc1)[C@@H]2CO | 15.3* | -11.7 | 7.6 | -4.1 | -6.6 | -1.4
Cc1noc(C)c1NC(=O)N(C)C[C@@H]1OCCCC[C@H](C)Oc2ccc(NC(=O)Nc3ccc(C(F)(F)F)cc3)cc2C(=O)N([C@@H](C)CO)C[C@H]1C | -0.9 | -9.2 | 0.6 | -17.6 | 6.9 | 2.7
O=C(COC(=O)c1ccccc1C(=O)c1ccccc1)NCCc1ccccc1 | -1.7 | 3.7 | x | 1.7 | -2.8 | -26.4
C[C@H]1CN([C@@H](C)CO)S(=O)(=O)c2ccc(-c3ccncc3)cc2O[C@@H]1CN(C)Cc1ccncc1 | x | 12.6 | x | x | -71.2 | -5.6
O=C1N/C(=N/S(=O)(=O)Cc2ccccc2)S/C1=C/c1ccc2c(c1)OCO2 | 3.5 | 6.7 | 4.8 | 21.3 | -3.3 | -40.1*
Cc1cc2c(cc1S(=O)(=O)N1CCN(c3cccc(C)c3C)CC1)OCCN2C | 1.1 | -10.3 | -2.3 | 152.6* | 20.6 | -4.9
COc1cccc(N2CCN(S(=O)(=O)c3cc4c(cc3C)N(C)CCO4)CC2)c1 | -0.9 | x | -1.4 | -1.2 | 3.0 | -2.1
SMILES | SIRT5 block | PGC1a acetyl inh | Cneo AK release | S100A4 MyoIIA | Statin myotox sup | rRNA inh HTS
COc1ccc(OC)c(C(=O)COC(=O)CNC(=O)c2ccccc2)c1 | 15.1* | x | x | 1.2 | x | 4.9
CN(C)CCn1c2ccccc2c2nc3ccc([N+](=O)[O-])cc3cc21 | -2.3 | -4.3 | -0.6 | 0.6 | x | -32.0*
C[C@H]1CCCCO[C@H](CN(C)C(=O)c2ccccc2)[C@@H](C)CN([C@@H](C)CO)C(=O)c2cc(NC(=O)CCCN(C)C)ccc2O1 | 4.1 | 6.7 | -4.0 | 4.8 | -8.3 | 1.0
COc1ccc(CN(C)C[C@H]2Oc3ccc(NS(=O)(=O)c4ccc(OC)cc4)cc3CC(=O)N([C@H](C)CO)C[C@H]2C)cc1 | 0.9 | -8.6 | -0.4 | -15.0 | 43.7 | 3.9
O=C(Nc1ccccc1C(=O)NCCCn1ccnc1)c1ccccc1 | -4.1 | -24.4 | 1.4 | -0.1 | 122.0* | -7.1
CCOC(=O)C1=C(C)NC2=C(C(=O)c3ccccc32)C1c1cccc2ccccc12 (centres undefined) | -2.5 | 8.0 | -1.0 | 5.0 | -52.0 | -19.4*
COc1ccsc1C(=O)Nc1ccc(F)cc1F | x | x | x | -2.6 | x | 1.5
O=C(Nc1cccc(C(=O)O)c1)/C(=C\C=C\c1ccccc1)NC(=O)c1ccccc1 | x | 1.3 | x | -2.7 | x | -19.4*
COc1ccc(C2NC(c3ccc(OC)c(OC)c3OC)C(C)C(=O)C2C)c(OC)c1OC (centres undefined) | x | -21.4 | -1.3 | x | 86.3* | x
CCOC(=O)c1cnc2c(cnn2C)c1NCc1ccc(OC)cc1 | -5.7 | 8.8 | -15.5 | -3.2 | -0.6 | -19.0*
CCC(=O)N1N=C(c2ccccc2)CC1c1ccccc1 (centres undefined) | -0.9 | -0.8 | -4.2 | -1.4 | 10.7 | -10.0
Brc1cccc(-c2nnc(SCc3nc4ccccc4[nH]3)o2)c1 | x | 3.5 | 1.6 | x | 42.1 | x
CCNC(=O)C[C@H]1CC[C@H]2[C@H](COc3ccc(NC(=O)Nc4cccc(C)c4)cc3C(=O)N2C)O1 | -0.2 | -7.0 | -6.4 | -12.0 | 7.4 | 4.3
C[C@@H]1CN([C@H](C)CO)C(=O)c2cc(-c3ccc(C#N)cc3)cnc2O[C@@H]1CN(C)C(=O)Nc1ccc(F)cc1 | 1.0 | -8.2 | 82.9* | -0.6 | -0.5 | -1.2
C[C@H]1CN([C@@H](C)CO)C(=O)c2cc(N(C)C)ccc2O[C@@H]1CN(C)S(=O)(=O)c1ccccc1 | 8.2 | -1.5 | 50.4 | -0.8 | 43.2 | -4.4
C[C@H](CO)N1C[C@H](C)[C@@H](CN(C)S(=O)(=O)c2ccsc2)OCc2ccccc2-c2c(n(C)c3ccccc23)C1=O | 3.4 | -37.9 | -3.6 | 6.4 | x | 2.4
Cc1ccc(C(C#N)c2ccc(Cl)nn2)cc1 (centres undefined) | x | -1.9 | x | -0.6 | x | -2.6
CC1CN(C(=O)/C=C/c2ccc([N+](=O)[O-])s2)CC(C)O1 (centres undefined) | 4.4 | -9.1 | x | 2.0 | x | 1.4
COC(=O)c1ccc(/C=C2/SC(=S)N(CCC(=O)N3CCOCC3)C2=O)cc1 | -7.2 | -1.3 | 5.1 | -6.8 | 71.2* | -2.5
